Hits are enriched below; roughly 2.5% of the tested compounds scored in any of these assays.
TCR-CD3 inh = inhibitors of human TCR-CD3 interaction, primary screen, biochemical, fluorescence, TAMRA-labeled TCR probe | AID 651800, 2012 | 0.37% of 360,000 active | inhibition, % at 9.4 µM; in the data active = inhibition above about 19%;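 note: recombinant mutant TCR 2C K166C tagged with TAMRA read by polarization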
PRMT1 inh = PRMT1 methyltransferase inhibitors, primary screen, biochemical, fluorescence polarization; Protein arginine N-methyltransferase 1 (Homo sapiens), Q99873; recombinant PRMT1, activity-based probe fluorescence polarization; inhibition, % at 2.79 µM; 1.3% of 370,000 active; AID 652257, 2013;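 active = inhibition above about 21% made by adding two undisclosed values, limit read from the data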
HTRA1 inhibitor = HTRA1 serine protease inhibitors, primary screen, biochemical, fluorescence polarization, HTS | Q92743 | recombinant HTRA1, FP-rhodamine activity-based probe | inhibition, % at 5.96 µM | 0.5% of 340,000 active | AID 504803, 2011; in the data active = inhibition above about 36%
SIAE inh = human SIAE inhibitors, primary screen, biochemical, fluorescence polarization, FP-Rh probe, 1536-well HTS. 0.69% of 370,000 active. inhibition, % at 9.66 µM. SIAE FP-Rh probe binding;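 active = inhibition above a cutoff: mean of compounds within the control limits plus 3 SD of those, cut at about 17% in these data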
Target sequence (Q9HAT2 whole entry, looked up): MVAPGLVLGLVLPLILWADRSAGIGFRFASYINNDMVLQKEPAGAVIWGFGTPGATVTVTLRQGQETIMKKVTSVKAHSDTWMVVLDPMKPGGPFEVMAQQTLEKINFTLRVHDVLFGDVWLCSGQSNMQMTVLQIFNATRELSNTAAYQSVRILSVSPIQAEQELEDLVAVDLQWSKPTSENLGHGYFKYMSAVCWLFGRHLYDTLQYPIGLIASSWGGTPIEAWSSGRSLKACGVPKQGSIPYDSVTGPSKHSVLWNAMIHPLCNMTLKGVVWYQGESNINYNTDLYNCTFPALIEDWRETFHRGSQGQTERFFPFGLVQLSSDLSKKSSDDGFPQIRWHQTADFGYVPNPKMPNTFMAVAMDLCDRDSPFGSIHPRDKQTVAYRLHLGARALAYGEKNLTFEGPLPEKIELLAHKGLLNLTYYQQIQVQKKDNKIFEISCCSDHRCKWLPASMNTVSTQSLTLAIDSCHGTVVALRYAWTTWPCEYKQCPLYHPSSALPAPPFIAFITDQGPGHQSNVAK
mABHD4 FP = ABHD4 inhibitors, primary screen, biochemical, fluorescence polarization, mouse | (Lyso)-N-acylphosphatidylethanolamine lipase (Mus musculus), Q8VD66 | purified mABHD4, FP-Rh probe fluorescence polarization | inhibition, % at 8.92 µM | 0.54% of 370,000 active;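 active = inhibition exceeding the mean over every tested compound plus 3 SD, cut at about 30% in these data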
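assay system = mABHD4 protein | compound dosing = single nominal dose of 8.92 µM, 0.89% DMSO final | read-out basis = percent inhibition of probe binding, normalized to plate controls | schedule = Enzyme–compound pre-incubation 45 min, then probe 60 min, both 25 °C | detection = fluorescence polarization, excitation 525 nm, emission 598 nm, BODIPY TMR filters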
ABHD4 confirm = ABHD4 inhibitors, retest, confirmation, biochemical, fluorescence polarization, mouse; shares compounds with mABHD4 FP; purified mABHD4, FP-Rh probe fluorescence polarization; inhibition, % at 8.92 µM; 55% of 1,800 active;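 active = mean inhibition across replicates above the hit cutoff set in the primary screen, cut at about 30% in these data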
SIAE inh conf = human SIAE inhibitors, retest, confirmation, biochemical, fluorescence polarization, FP-Rh probe, triplicate; shares compounds with SIAE inh; SIAE FP-Rh activity-based probe; inhibition, % at 9.66 µM; 13% of 2,300 active; AID 1117263, 2014;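 active = mean inhibition of the replicates above the hit cutoff set in the primary screen, cut at about 17% in these data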;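 note: inhibitors lower polarization as more probe stays unbound to SIAE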
Of the large screens only hits and unclear results are named; the others gave an inactive call (follow-up assays come after a bar, where shown).

Nc1[nH]c(C(=O)c2ccc(Br)cc2)c(-c2ccc(Cl)cc2[N+](=O)[O-])c1C(=O)NCCc1c[nH]c2ccccc12	SIAE inh 20.2, mABHD4 FP 39.8 (no result: HTRA1 inhibitor) | ABHD4 confirm inactive | SIAE inh conf inactive
O=[N+]([O-])c1cccc(C=NNc2ccc3ccccc3n2)c1O	SIAE inh 17.2, mABHD4 FP 36.8 | ABHD4 confirm 37.4 | SIAE inh conf inactive
Brc1ccc(-c2ccc(/C=N/Nc3nc4ccccc4[nH]3)o2)cc1	SIAE inh 19.2, mABHD4 FP 32.5 | ABHD4 confirm 59.4 | SIAE inh conf 33.8
COC(=O)[C@]12CCCCC=C1N(Cc1ccc(OC)cc1)C(=O)[C@@H]2CC(=O)NCCc1ccccc1OC	none (no result: TCR-CD3 inh, HTRA1 inhibitor)
CN(C)c1ccc(NC(=S)Nc2ccc3c(c2)c(=O)n(C)n3-c2ccc(C(C)(C)C)cc2)cc1	SIAE inh 19.9, mABHD4 FP 30.8 (no result: HTRA1 inhibitor) | ABHD4 confirm 44.9 | SIAE inh conf inactive
CN(C(=S)NC(=O)C12CC3CC(CC(C3)C1)C2)c1ccc(O)cc1	PRMT1 inh 26.4, SIAE inh 18.5, mABHD4 FP 41.1 | ABHD4 confirm inactive | SIAE inh conf inactive
CC(C)N1C(=O)CC(Nc2ccc(N3CCOCC3)cc2)C1=O (stereo unspecified)	SIAE inh 20.7, mABHD4 FP 32.6 | ABHD4 confirm 42.5 | SIAE inh conf inactive
O=C(NC(=S)Nc1cccc2c(O)cccc12)c1ccco1	SIAE inh 17.2, mABHD4 FP 30.1 | ABHD4 confirm inactive | SIAE inh conf inactive
CCOC(=O)N1CCN(C/C(Cl)=C/c2ccccc2)CC1	none
NC(=O)c1ccsc1NC(=O)CSc1n[nH]c(N)n1	none (no result: HTRA1 inhibitor)
Cc1ccc(-n2c(-c3ccccc3)c[nH]c2=S)cc1	none
Cc1cc(C)c(NC(=O)CO/N=C2\CCCc3nonc32)c(C)c1	none
COc1ccc(CNc2ncnc3c2[nH]c2cc(OC)c(OC)cc23)cc1	SIAE inh 37.2, mABHD4 FP 32.0 | ABHD4 confirm 70.2 | SIAE inh conf 23.9
O=C(CC1SC2=NCCN2C1=O)Nc1ccccc1 (stereo unspecified)	none
CCN(CC)S(=O)(=O)c1ccc(C(=O)OCCN2C(=O)c3cccc4c(N5CCOCC5)ccc(c34)C2=O)cc1	none
[O-][n+]1c2c(c3c4non(O)c4ccc31)CCCC2	SIAE inh 31.4, mABHD4 FP 35.4 | ABHD4 confirm inactive | SIAE inh conf 28.4
O=C(CN1CCCCC1)Nc1ccc(S(=O)(=O)c2ccc(NC(=O)CN3CCCCC3)cc2)cc1	none
O=C(NC(=S)Nc1cccc2c(O)cccc12)c1ccccc1[N+](=O)[O-]	SIAE inh 23.0, mABHD4 FP 48.0 | ABHD4 confirm inactive | SIAE inh conf inactive
Cc1c(Cc2ccccc2)c(=O)oc2cc(O)ccc12	none
COc1cc2ccc(=O)oc2c(O)c1O	SIAE inh 25.8, mABHD4 FP 31.6 | ABHD4 confirm inactive | SIAE inh conf inactive
Cn1c(CNc2ccccc2O)nc2ccccc21	SIAE inh 19.4, mABHD4 FP 31.2 | ABHD4 confirm inactive | SIAE inh conf inactive
O=C(CN1CCc2onc(-c3ccc(-n4cc(C5=CCCCC5)nn4)cc3)c2C1=O)N1CCOCC1	none (no result: TCR-CD3 inh, HTRA1 inhibitor)
Nc1c(C(=O)Nc2ccccc2F)sc2nc(-c3cccnc3)ccc12	none
COc1ccc(C(=O)c2[nH]c(N)c(C(=O)NCCc3c[nH]c4ccccc34)c2-c2ccc(Cl)c(F)c2)cc1	SIAE inh 20.6, mABHD4 FP 34.5 (no result: HTRA1 inhibitor) | ABHD4 confirm 36.7 | SIAE inh conf inactive
CC(C)n1nnnc1SCC(=O)N1N=C(c2cccs2)CC1c1cccs1 (stereo unspecified)	none
COc1ccc(NC(=S)NNc2ccc([N+](=O)[O-])cc2S(=O)(=O)Nc2ccc(C)cc2C)cc1	PRMT1 inh 23.9, SIAE inh 47.3, mABHD4 FP 39.0 | ABHD4 confirm 38.0 | SIAE inh conf inactive

Screening data deposited in PubChem BioAssay by The Scripps Research Institute Molecular Screening Center.
